# Hits are enriched below; roughly 1.8% of the tested compounds scored in any of these assays.
# CHRM5 agonist = agonists of human muscarinic M5 receptor (CHRM5); P08912; CHO-K1 hM5 cells, Fluo-8 calcium fluorescence; 0% DMSO wells, 100% maximal acetylcholine response; activation, % at 3 µM; 360,000 compounds, 0.19% hits;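 active means activation above the run's mean over test compounds plus 3 SD, cut at about 23% in these data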;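 further: signal is peak over basal fluorescence ratio across the kinetic read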
# Target sequence (P08912 whole entry, looked up): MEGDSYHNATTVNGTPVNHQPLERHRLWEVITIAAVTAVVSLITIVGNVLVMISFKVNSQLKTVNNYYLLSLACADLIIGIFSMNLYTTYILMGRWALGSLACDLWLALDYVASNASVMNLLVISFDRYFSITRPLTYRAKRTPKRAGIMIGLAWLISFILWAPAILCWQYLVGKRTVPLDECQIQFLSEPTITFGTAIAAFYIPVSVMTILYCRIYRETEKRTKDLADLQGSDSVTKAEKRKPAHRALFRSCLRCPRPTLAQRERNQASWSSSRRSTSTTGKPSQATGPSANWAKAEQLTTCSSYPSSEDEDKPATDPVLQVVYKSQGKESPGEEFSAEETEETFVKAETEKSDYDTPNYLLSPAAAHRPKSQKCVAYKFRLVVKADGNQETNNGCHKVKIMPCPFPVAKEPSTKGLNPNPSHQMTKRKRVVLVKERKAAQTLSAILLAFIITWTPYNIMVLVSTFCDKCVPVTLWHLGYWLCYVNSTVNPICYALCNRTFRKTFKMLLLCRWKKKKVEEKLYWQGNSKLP
# M4 PAM = positive allosteric modulators of human muscarinic M4 receptor; CHO-K1 hM4/Gqi5, Fluo-8 calcium fluorescence, ACh EC20; 0% = ACh EC20, 100% = maximal ACh; activation, % at 3 µM; 360,000 compounds, 0.4% hits;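 active means activation above its plate's cutoff, the mean activation of sample wells plus 3 SD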
# M5 antag = blocks acetylcholine activation of human M5 receptor. P08912. CHO-hM5 cells, Fluo-8 calcium fluorescence, ACh EC80. inhibition, % at 3 µM. 360,000 compounds, 0.59% hits;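 active means inhibition above a per-plate cutoff, the mean of that plate's test compounds plus 3 SD, cut at about 27% in these data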;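 further: 0% = acetylcholine EC80 with DMSO and 100% = DMSO without agonist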
# M5 PAM = positive allosteric modulators of human muscarinic M5 receptor; 360,000 compounds, 0.3% hits; P08912; AID 624038; activation, % at 3 µM; CHO-K1 hM5, Fluo-8 calcium, ACh EC20 PAM; 0% = ACh EC20, 100% = ACh EC100;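 active means activation above the run cutoff, the mean activation of all test compounds plus 3 SD, cut at about 18% in these data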
#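 System – CHO-K1 hM5 cells · Compound – 3 µM, single dose · Incubation – compound preincubation 140 s before EC20 acetylcholine addition · Technique – Fluo-8 calcium fluorescence · Measure – Max/basal fluorescence ratio as % of EC20–EC100 ACh window · Benchmarks – low control EC20 acetylcholine (0%), high control EC100 acetylcholine (100%) · Replication – singlicate, one well per test compound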
# CHRM4 agonist = agonists of human muscarinic M4 receptor (CHRM4) | P08173 | CHO-K1 hM4/Gqi5, Fluo-8 calcium fluorescence; vehicle 0%, full acetylcholine response 100% | activation, % at 3 µM | 360,000 compounds, 0.14% hits;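 active means activation above the run mean over all test wells plus 3 SD, cut at about 32% in these data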;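 further: peak over basal fluorescence ratio per well then scaled between controls; 0% = DMSO wells and 100% = acetylcholine at EC100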
# M4 antag = blocks acetylcholine activation of human M4 receptor. inhibition, % at 3 µM. CHO-hM4 cells, ACh EC80, Fluo-8 calcium fluorescence. P08173. 360,000 compounds, 0.73% hits;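 active means inhibition above its plate's cutoff, the mean inhibition of sample wells plus 3 SD, cut at about 27% in these data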;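 further: 0% = acetylcholine EC80 with DMSO and 100% = DMSO without agonist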
# * = called active by the depositor; + = active, no number.
SMILES,CHRM5 agonist,M4 PAM,M5 antag,M5 PAM,CHRM4 agonist,M4 antag
O=C1Nc2ccc(Br)cc2C1(O)c1ccccc1 (stereo not drawn),0,0,-3,-1,6,-17
Brc1ccc(CNc2ccc3ncccc3c2)cc1,-13,-12,32*,-24,8,25
COc1cccc(N2CCN(c3ncnc4c3[nH]c3ccc(F)cc34)CC2C)c1 (stereo not drawn),7,-23,77*,-23,28,85*
N#Cc1ccccc1Cn1cc(/C=C/[N+](=O)[O-])c2ccccc21,15,-13,50*,-1,5,16
Cc1ccc(/C(CSc2nccn2-c2ncc(C(F)(F)F)cc2Cl)=N\O)cc1,2,-2,0,-5,5,8
Cc1ccccc1C1c2[nH]c3ccccc3c2CCN1CCCn1cccn1 (stereo not drawn),-17,-43,14,-23,0,61*
NC(=O)NN=C1C2CCCC1C(c1ccccc1)NC2c1ccccc1 (stereo not drawn),2,-14,4,-18,-1,49*
CNc1cc(-c2cc(OC)ccc2OC)ncn1,0,-12,1,0,-1,73*
CCc1nc2ccc(C(=O)N(C)C(C)C)cn2c1N(CCC(C)C)CCN(C)C,-1,3,-2,3,1,-7
CCCOc1cc(N(CC)CC)ccc1/C=C(/C#N)c1nc2ccc(C)cc2[nH]1,39*,-33,56*,-19,31,45*
O=C(N/N=C/c1ccncc1)c1nc(-c2ccccc2)n2c1CCCCC2,-4,-1,10,-5,2,29*
Cc1nc2ccc(NC(=O)c3cc(S(=O)(=O)N(C)c4ccccc4)ccc3Cl)cc2s1,12,-21,29*,-16,20,7
Cc1ccccc1/C=N/NC(=O)c1ccc(-n2cnnn2)cc1,0,5,7,-4,2,0
Nc1nc(SCc2ccccc2)c2ncn(C3CCCO3)c2n1 (stereo not drawn),1,4,5,12,4,-5
COc1cccc2c1C(=O)c1c(O)c3c(c(O)c1C2=O)CC(O)(C(C)=O)CC3OC1CC(N(C)C)C(O)C(C)O1 (stereo not drawn),19,-2,7,-1,7,14
Cc1nc2scc(C)n2c(=O)c1S(=O)(=O)NCc1ccc(F)cc1,-3,0,6,1,1,4
O=C(c1ccc(N2CCCCC2)c([N+](=O)[O-])c1)N1CCN(S(=O)(=O)c2ccccc2)CC1,-2,-11,4,-6,9,-1
CCCCC1(C)NC(=O)N(CC(=O)Nc2cc(S(=O)(=O)N3CCOCC3)ccc2Cl)C1=O (stereo not drawn),3,1,-1,8,1,5
N#CC(C#N)=C1C=C2C=C(N3CCCCCC3)CCC2CC1 (stereo not drawn),+,-23,103*,-21,746*,96*
O=C1NC(=S)N/C1=C\c1ccc(Oc2ccc(C(F)(F)F)cc2[N+](=O)[O-])c(Cl)c1,3,15,-9,19*,1,18
COc1ccc(Br)cc1C(=O)NCc1cccnc1,-6,-1,-3,-2,1,1
CCOc1ccc(S(=O)(=O)Nc2ccc(C(=O)N3CC(C)OC(C)C3)cc2)cc1 (stereo not drawn),30*,-7,9,-7,16,12
CC1(C)CC(C(CCN(Cc2ccccc2)C(=O)c2ccco2)c2ccc(F)cc2)CCO1 (stereo not drawn),-3,-18,17,-19,8,27*
Cc1ccc2cc3cc(C(=O)NCCN4CCOCC4)oc3nc2c1,2,12,-13,21*,3,-6
O=C(c1ccccc1)c1ccc(N2CCN(C(=O)c3ccc(F)cc3F)CC2)c(F)c1,4,-8,2,-12,18,-11
SMILES,CHRM5 agonist,M4 PAM,M5 antag,M5 PAM,CHRM4 agonist,M4 antag
CN1CCN(S(=O)(=O)c2ccc(NC(=O)c3ccccc3Cl)cc2)CC1,-4,-4,7,-4,1,2
Cc1coc2cc3oc(=O)c(CCC(=O)N4CCC(C(=O)O)(c5ccccc5)CC4)c(C)c3cc12,3,11,2,0,1,-16
CCC1CN2CCc3cc(OC)c(OC)cc3C2CC1CC1c2cc(OC)c(OC)cc2CCN1C(=O)C(Cc1c[nH]c2ccccc12)NC(=O)OC(C)(C)C (stereo not drawn),-1,-7,27*,-25,10,-3
Cc1ccc(C(=O)NNC(=S)NC(=O)c2ccccc2)cc1,66*,-68,30*,-30,130*,28*
COc1ccc(C2NCCc3c2[nH]c2ccccc32)cc1COc1ccc(F)cc1 (stereo not drawn),7,-4,12,3,28,37*
COC(=O)c1c(NC(=O)C2=COCCO2)sc(C)c1C,-5,25*,6,-1,0,7
Clc1ccc(Nc2ccc(NCc3ccccc3)nn2)cc1,4,-31,0,-18,50*,14
O=[N+]([O-])c1ccccc1S(=O)(=O)N1CCN(C2CCN(Cc3ccccc3)CC2)CC1,-9,-14,16,-11,1,29*
COC(=O)[C@@]12C[C@@H](CC(=O)N3CCN(C(=O)C4CC4)CC3)C(=O)N(Cc3ccco3)C1=CCC(C)(C)C2,-1,7,-2,-2,2,-8
Cc1cc(/C=N/n2cnnc2)c(C)n1-c1ccc(OCc2ccc(Cl)cc2Cl)cc1,-5,-12,37*,-15,3,47*
Cc1ccccc1NC(=O)Nc1nc(C(N)Cc2ccccc2)cs1 (stereo not drawn),11,-7,4,-4,36*,6
O=C(CN1CCN(C(=O)CNC(=O)c2ccc3c(c2)OCO3)CC1)Nc1ccccc1Cl,3,-1,-6,2,3,3
O=C(Cn1c(=O)cnc2ccccc21)NCC(=O)Nc1ccc(F)c(F)c1,-1,9,-4,-2,2,-26
CN(C)CCCN(C(=O)CCc1ccccc1)c1nc2ccc(Br)cc2s1,-3,-27,6,2,34*,53*
O=C(Nc1ccc([N+](=O)[O-])cc1)Nc1nc(-c2ccc(Cl)s2)cs1,7,-10,31*,-15,12,26
O=[N+]([O-])c1ccc(COc2cccnc2)cc1,0,-4,3,-3,2,-7
CCN(CC)S(=O)(=O)c1cccc(NC(=O)CNc2cccc(S(=O)(=O)N3CCCC3)c2)c1,-2,-6,38*,-12,8,12
N#Cc1cccc(-c2csc(C(O)c3ccco3)n2)c1 (stereo not drawn),0,-1,4,1,1,4

# Screening data from PubChem.
